From ChEMBL document CHEMBL1806443, “Novel imidazo[4,5-b]pyridine and triaza-benzo[c]fluorene derivatives: synthesis, antiproliferative activity and DNA binding studies” (Eur J Med Chem, 2011)
Calls of active or inactive are those of the source. The rule behind the calls is not given here.

Tests used:
SW-620 [1] = experiment: Cell cycle arrest in human SW620 cells assessed as accumulation at G1 phase at 1 uM after 24 hrs by propidium iodide staining based flow cytometeric analysis (reference value: 29.3 +/- 1.5%); assay type: functional
SK-BR-3 = experiment: Antiproliferative activity against human SKBR3 cells after 72 hrs by MTT assay; assay type: functional, cell-based; conditions: Homo sapiens, SK-BR-3, 72 h
How it was run: (§1)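 Monolayer cells in DMEM with 10% FBS, 2 mM L-glutamine, penicillin and streptomycin at 37 °C, 5% CO2. Seeded at 3000-6000 cells/well by doubling time on day 0. Five 10-fold dilutions (0.01–100 µM) were added and incubated 72 h. MTT read-out, converted to percentage growth. IC50 by linear regression between bracketing concentrations. Quadruplicate points, three independent experiments, ANOVA/Tukey p<0.05.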

HEp-2 = experiment: Antiproliferative activity against human Hep2 cells after 72 hrs by MTT assay; assay type: functional, cell-based; conditions: Homo sapiens, HEp-2, 72 h; how it was run: as §1
MIA PaCa-2 [2] = experiment: Cell cycle arrest in human MIAPaCa2 cells assessed as accumulation at G1 phase at 1 uM after 24 hrs by propidium iodide staining based flow cytometeric analysis (reference value: 51.2 +/- 2.7%); assay type: functional
SW-620 [3] = experiment: Cell cycle arrest in human SW620 cells assessed as accumulation at G2/M phase at 5 uM after 48 hrs by propidium iodide staining based flow cytometeric analysis (reference value: 16.1 +/- 0.9%); assay type: functional
MIA PaCa-2 [4] = experiment: Cell cycle arrest in human MIAPaCa2 cells assessed as accumulation at S phase at 1 uM after 48 hrs by propidium iodide staining based flow cytometeric analysis (reference value: 20.5 +/- 0.2%); assay type: functional
HeLa = experiment: Cytostatic activity against human HeLa cells at 1 to 10 uM after 72 hrs by MTT assay; assay type: functional, cell-based
How it was run: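 Monolayers in DMEM with 10% FBS, 2 mM L-glutamine, penicillin and streptomycin (37 °C, 5% CO2) were seeded at 3000–6000 cells/well on day 0. Five 10-fold dilutions (0.01–100 µM) were added, followed by 72-h incubation and MTT read-out. Absorbances were converted to percentage growth by the NIH formulae. Each point was run in quadruplicate in three experiments; ANOVA with Tukey test.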

MIA PaCa-2 [5] = experiment: Cell cycle arrest in human MIAPaCa2 cells assessed as accumulation at G1 phase at 5 uM after 48 hrs by propidium iodide staining based flow cytometeric analysis (reference value: 65.2 +/- 1.9%); assay type: functional

Cl.c1cnc2nc3ccc4ccc(C5=NCCN5)cc4n3c2c1
Activity (SW-620 [1]): 54.3%
IC50 (SK-BR-3): 2200 nM
IC50 (HEp-2): 270 nM
Activity (MIA PaCa-2 [2]): 41.6%
Activity (SW-620 [3]): 1.5%
Activity (MIA PaCa-2 [4]): 34.6%
Activity (HeLa): Active
Activity (MIA PaCa-2 [5]): 42.4%
